Assay results from different studies.
Each line is one published result; the experiments were not run side by side.
Target: Mitogen-activated protein kinase kinase kinase 2 (MAP3K2, Homo sapiens, UniProt Q9Y2U5)
Sequence (Q9Y2U5 1-619, as in one of the studies): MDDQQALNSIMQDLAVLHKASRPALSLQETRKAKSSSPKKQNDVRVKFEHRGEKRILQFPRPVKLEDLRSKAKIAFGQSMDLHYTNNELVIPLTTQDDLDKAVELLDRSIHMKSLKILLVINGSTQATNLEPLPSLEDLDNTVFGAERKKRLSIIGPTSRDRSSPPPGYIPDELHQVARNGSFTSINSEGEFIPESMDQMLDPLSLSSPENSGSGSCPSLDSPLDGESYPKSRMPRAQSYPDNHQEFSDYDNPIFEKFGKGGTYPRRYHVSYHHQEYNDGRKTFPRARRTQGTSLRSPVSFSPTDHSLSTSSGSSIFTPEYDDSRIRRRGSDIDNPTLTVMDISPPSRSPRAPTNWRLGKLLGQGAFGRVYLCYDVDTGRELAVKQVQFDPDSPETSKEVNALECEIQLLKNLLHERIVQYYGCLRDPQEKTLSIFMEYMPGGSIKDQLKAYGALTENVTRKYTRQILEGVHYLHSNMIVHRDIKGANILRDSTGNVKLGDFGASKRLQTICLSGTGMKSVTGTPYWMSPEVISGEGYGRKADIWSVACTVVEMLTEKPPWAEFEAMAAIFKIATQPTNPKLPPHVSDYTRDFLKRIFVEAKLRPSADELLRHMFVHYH

SMILES	read-out	mode	method	cell line	tested at	quantity	value
CC(C)(C)c1nc2c(s1)c1nc(N)ncc1c1ccc(NS(=O)(=O)c3c(F)cccc3F)c(F)c12	enzyme activity	inhibitor	radiometric	–	1 µM	remaining activity	83%
CCOc1cc(-c2nncn2C)ccc1Nc1ncc2cc(C)nc(NCC(C)(C)C)c2n1	cell-free assay	–	TR-FRET	–	1 µM	inhibition	≤ 15%
CCN(CC)CCNC(=O)c1c(C)[nH]c(/C=C2\C(=O)Nc3ccc(F)cc32)c1C	cell-free assay	–	–	–	0.5 µM	remaining signal	51.9%
Cc1nc(C2CCN(C(=O)c3ccc(OC(F)(F)F)cc3N)CC2)c2ncc(N3CCN(C)CC3)cc2n1	cell-free assay	–	competition with immobilised ligand	–	1 µM	remaining binding	100%
COc1cc(Cl)c(C(=O)N[C@@H](CN[C@H]2CC[C@@H](N)CC2)Cc2ccc(C#N)cc2)cc1-c1ccc(CN[C@H](C)c2ccc(C)cc2)o1	enzyme activity	inhibitor	–	–	1 µM	remaining activity	110%
Cc1ccc(C(=O)NCc2ccsc2)cc1C#Cc1cn(C(C)C)c2ncnc(N)c12	enzyme activity	inhibitor	–	–	1 µM	activity vs control	61%
N#CCCc1ccc2c(c1)-c1[nH]c3ccc([N+](=O)[O-])cc3c1CC(=O)N2	cell-free assay	–	–	–	0.5 µM	remaining signal	61.5%
Cc1ccc(C(=O)Nc2ccc(CN3CCN(C)CC3)c(C(F)(F)F)c2)cc1C#Cc1cnc2cccnn12	enzyme activity	inhibitor	–	–	23.5 nM	remaining activity	55%
Cc1cc(C)c(-n2ccn3nc(-c4cccnc4)cc23)cc1NC(=O)c1cc(C#N)cc(S(F)(F)(F)(F)F)c1	cell-free assay	–	competition with immobilised ligand	–	0.1 µM	remaining binding	86.4%
O=C(Nc1cnn(-c2csc(C(=O)NC3COC3)c2)c1)Nc1ccccc1Cl	enzyme activity	inhibitor	–	–	5 µM	remaining activity	110%
O=C(NCc1ncc(C(F)(F)F)cc1Cl)c1ccc2c(c1)C1(CCS(=O)(=O)CC1)[C@H](C1CC1)N2S(=O)(=O)c1ccc(F)cc1	cell-free assay	–	competition with immobilised ligand	–	1 µM	remaining binding	66%
Cc1cc(NC(=O)c2cccc3cc(-c4cccc5[nH]nc(N)c45)ccc23)ccc1F	enzyme activity	inhibitor	–	–	0.1 µM	activity vs control	100%
CN(C)C(=O)Cn1cc(-c2nc([C@@](C)(c3ccc(-c4cnc(N)nc4)cc3)C3CC3)no2)cn1	cell-free assay	–	competition with immobilised ligand	–	1 µM	remaining binding	94%
CCN1CCN(Cc2ccc(NC(=O)c3ccc(C)c(Oc4ccnc5[nH]ccc45)c3)cc2C(F)(F)F)CC1	target engagement in cells	inhibitor	chemoproteomics	Huh-7	1 µM	inhibition	-39%
